These results are taken from ChEMBL document CHEMBL1811758, “Inhibition of monoamine oxidase by C5-substituted phthalimide analogues” (Bioorg Med Chem, 2011).

Data set [1] is filed under the species Homo sapiens. The experiment in a line: Selectivity index, ratio of Ki for human recombinant MAOA to Ki for human recombinant MAOB. The gist of the method:
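Recombinant human MAO-A and MAO-B from baculovirus-infected insect-cell microsomes. Kynuramine at 45 µM (A) or 30 µM (B) final, in 100 mM potassium phosphate pH 7.4 made isotonic with KCl. 37 °C for 20 min, stopped with NaOH; 4-hydroxyquinoline fluorescence read at ex 310/em 400 nm. IC50 from 9–10 concentrations, duplicate. Ki = IC50/(1+[S]/Km), Km 16.1 (A), 22.7 µM (B); ratio Ki(A)/Ki(B).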

Data set [2] has as its target T1, Amine oxidase [flavin-containing] A (Homo sapiens, UniProt P21397).
T1 sequence (P21397 whole entry): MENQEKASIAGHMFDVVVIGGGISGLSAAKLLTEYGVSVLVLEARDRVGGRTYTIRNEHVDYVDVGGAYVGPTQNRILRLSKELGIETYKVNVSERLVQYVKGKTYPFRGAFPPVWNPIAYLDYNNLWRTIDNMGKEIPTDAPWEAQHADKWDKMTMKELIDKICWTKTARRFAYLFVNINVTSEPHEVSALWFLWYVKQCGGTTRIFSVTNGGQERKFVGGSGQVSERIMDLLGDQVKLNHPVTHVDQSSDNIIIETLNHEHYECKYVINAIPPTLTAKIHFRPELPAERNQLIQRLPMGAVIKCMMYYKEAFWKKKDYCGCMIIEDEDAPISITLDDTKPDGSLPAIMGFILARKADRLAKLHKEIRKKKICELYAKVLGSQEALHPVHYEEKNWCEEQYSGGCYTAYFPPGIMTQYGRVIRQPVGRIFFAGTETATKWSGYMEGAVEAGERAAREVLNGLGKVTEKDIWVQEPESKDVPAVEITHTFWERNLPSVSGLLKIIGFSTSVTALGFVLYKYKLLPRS
Nature of the data set: Inhibition of human recombinant MAOA expressed in insect cells using kynuramine substrate by fluorescence spectroscopy.

The target in data set [3] is T2, Amine oxidase [flavin-containing] B (Homo sapiens, UniProt P27338).
T2 sequence (P27338 whole entry): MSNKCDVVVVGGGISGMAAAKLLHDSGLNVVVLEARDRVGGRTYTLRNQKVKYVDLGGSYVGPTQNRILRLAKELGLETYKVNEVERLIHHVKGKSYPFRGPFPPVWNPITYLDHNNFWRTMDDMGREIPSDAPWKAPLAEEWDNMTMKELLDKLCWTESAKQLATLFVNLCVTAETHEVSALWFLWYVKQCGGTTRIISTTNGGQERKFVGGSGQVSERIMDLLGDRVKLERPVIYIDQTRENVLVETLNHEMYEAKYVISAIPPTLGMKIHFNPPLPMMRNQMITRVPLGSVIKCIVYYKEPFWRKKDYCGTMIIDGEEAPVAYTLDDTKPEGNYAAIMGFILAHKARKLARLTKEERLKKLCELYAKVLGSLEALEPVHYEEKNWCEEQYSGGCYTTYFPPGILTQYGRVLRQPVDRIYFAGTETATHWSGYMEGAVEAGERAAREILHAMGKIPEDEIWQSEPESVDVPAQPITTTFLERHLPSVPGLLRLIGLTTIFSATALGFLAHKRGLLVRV
Nature of the data set: Inhibition of human recombinant MAOB expressed in insect cells using kynuramine substrate using Cheng and Prusoff equation by fluorescence spectroscopy.

Data set [4] has as its target T2, Amine oxidase [flavin-containing] B. Nature of the data set: Inhibition of human recombinant MAOB expressed in insect cells using kynuramine substrate by fluorescence spectroscopy.
The target in data set [5] is T1, Amine oxidase [flavin-containing] A. The experiment in a line: Inhibition of human recombinant MAOA expressed in insect cells using kynuramine substrate using Cheng and Prusoff equation by fluorescence spectroscopy.
The target is the same in data set [6]. The experiment in a line: Inhibition of human recombinant MAOA expressed in insect cells using kynuramine substrate at 100 uM by fluorescence spectroscopy. The procedure, abridged:
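MAO-A (insect-cell microsomes) was incubated with kynuramine (45 µM final) for 20 min at 37 °C in isotonic phosphate buffer, pH 7.4, with inhibitor at a maximum tested concentration of 100 µM. The reaction was stopped with NaOH, and 4-hydroxyquinoline was read fluorometrically (ex 310/em 400 nm). Percent inhibition is the mean of duplicates.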

In data set [7] the target is T2, Amine oxidase [flavin-containing] B. Nature of the data set: Inhibition of human recombinant MAOB expressed in insect cells using kynuramine substrate at 100 uM by fluorescence spectroscopy. The procedure, abridged: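 Single-point MAO-B assay: inhibitor at a maximum of 100 µM, kynuramine 30 µM final, 20 min at 37 °C in isotonic 100 mM potassium phosphate, pH 7.4. NaOH was added to stop the reaction, and 4-hydroxyquinoline was measured by fluorescence (ex 310/em 400 nm). Duplicate determinations were made, with percent inhibition reported.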

Data set [8] concerns the target T1, Amine oxidase [flavin-containing] A. The experiment in a line: Reversible inhibition of human recombinant MAOA expressed in insect cells using kynuramine substrate by Lineweaver-Burk plot. The gist of the method:
(§1)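 Kynuramine at 15, 30, 60 and 90 µM; MAO-A at 0.015 mg/mL in the reaction; inhibitor at 0, 1.7, 3.4 and 6.8 µM. Reactions ran in isotonic potassium phosphate (100 mM, pH 7.4) at 37 °C for 20 min and were stopped with NaOH. Initial rates were read by 4-hydroxyquinoline fluorescence (ex 310/em 400 nm) and plotted double-reciprocally.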

For data set [9], the target named is T2, Amine oxidase [flavin-containing] B. The experiment in a line: Reversible inhibition of human recombinant MAOB expressed in insect cells using kynuramine substrate by Lineweaver-Burk plot. The gist of the method:
(§2)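 Initial MAO-B rates (0.015 mg/mL enzyme) were measured at kynuramine 15, 30, 60 and 90 µM, without inhibitor and with 0.625, 1.25 or 2.5 µM inhibitor. Incubation was 20 min at 37 °C in isotonic 100 mM potassium phosphate, pH 7.4, followed by NaOH stop. 4-Hydroxyquinoline fluorescence (ex 310/em 400 nm) was read, and Lineweaver–Burk plots were drawn.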

For data set [10] the target is unchanged. Nature of the data set: Time dependent inhibition of human recombinant MAOB expressed in insect cells at 5 uM preincubated 0 to 60 mins before kynuramine substrate addition by fluorescence spectroscopy. The procedure, abridged:
(§3)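 Enzyme (0.03 mg/mL) was preincubated with inhibitor for 0, 15, 30 or 60 min at 37 °C in isotonic 100 mM potassium phosphate, pH 7.4. Preincubation inhibitor was 13.42 µM for MAO-A and 5.00 µM for MAO-B. Kynuramine was then added (45 µM for MAO-A, 30 µM for MAO-B), giving final enzyme 0.015 mg/mL and final inhibitor 6.71 µM (A) or 2.5 µM (B). After 15 min at 37 °C and NaOH stop, 4-hydroxyquinoline fluorescence was read, in triplicate.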

For data set [11], the target named is T1, Amine oxidase [flavin-containing] A. The experiment in a line: Time dependent inhibition of human recombinant MAOA expressed in insect cells at 13.42 uM preincubated 0 to 60 mins before kynuramine substrate addition by fluorescence spectroscopy. The procedure, abridged: as §3
Data set [12] concerns the target T2, Amine oxidase [flavin-containing] B. Nature of the data set: Competitive inhibition of human recombinant MAOB expressed in insect cells using kynuramine substrate by Lineweaver-Burk plot. The procedure, abridged: as §2
Data set [13] addresses T1, Amine oxidase [flavin-containing] A. Nature of the data set: Competitive inhibition of human recombinant MAOA expressed in insect cells using kynuramine substrate by Lineweaver-Burk plot. The gist of the method:
as §1

Molecules are shown by their SMILES.

On to `O=C1NC(=O)c2cc(OC/C=C/c3ccccc3)ccc21`, for which the Ratio Ki in [1] worked out at 120. Moreover, the results for the IC50 in [2] and in data set [4] were 8990 nM and 46 nM, respectively. The values for the Ki in data set [3] and in [5] were 20 nM and 2370 nM, respectively.

Turning to `O=C1NC(=O)c2cc(Oc3ccc4ccccc4c3)ccc21`, the Ratio Ki in [1] was 17. In addition, the 50% inhibitory concentration (IC50) (usually the concentration at which inhibition is half-maximal) in [2] turned out to be 920 nM; in [4], 33 nM. In addition, the inhibition constant Ki – broadly, the dissociation constant of the complex between target and ligand, obtained from inhibition or displacement – in data set [3] was found to be 10 nM; in [5], 200 nM.

Take `O=C1NC(=O)c2cc(Oc3ccc(Br)cc3)ccc21`: the Ratio Ki in data set [1] was determined as 12. The values for the IC50 in [2] and in data set [4] were 1080 nM and 55 nM, respectively. Moreover, the Ki in [3] is 24 nM; in data set [5] it was 285 nM.

Turning to `O=C1NC(=O)c2cc(OCCCc3ccccc3)ccc21`, the Ratio Ki in [1] is 21. Further, the IC50 in [2] is 1730 nM; in data set [4], 50 nM. The Ki amounted to 20 nM in data set [3] and 460 nM in [5].

For `O=C1NC(=O)c2ccccc21` [PHTHALIMIDE], the concentration for half-maximal inhibition (IC50) in data set [4] was determined as 134000 nM.

Take `O=C1c2ccccc2C(=O)N1Cc1ccccc1`: the “inhibition (INH)” value in data set [6] (100 µM) was “Not Active”. In addition, the inhibition – broadly, the drop in the measured response relative to a control, in per cent – at 100 µM in [7] turned out to be 20.2%.

Regarding `O=C1c2ccccc2C(=O)N1c1ccccc1` [N-PHENYL-PHTHALIMIDE], the inhibition at 100 µM in [6] turned out to be 10.5%; in [7] it was 50.3%.

For `O=C1NC(=O)c2cc(Oc3ccccc3)ccc21`, the Ratio Ki in data set [1] is 1. Besides, the “inhibition (INH)” value in data set [8], in data set [9], in data set [12] and in data set [13] was “Active” in each case. Further, the results for the IC50 in [2] and in data set [4] were 5850 nM and 2490 nM, respectively. The TDI entry in data set [10] and in data set [11] was “Not Active” each time. For the same compound, the results for the Ki in data set [3] and in data set [5] were 1070 nM and 1540 nM, respectively.
